In the M2OR odorant receptor database:

Experiments:
Settings in all cases: stereoisomer not certain
OR10J5 (Homo sapiens) = target: T1, OR10J5 (Homo sapiens) (UniProt Q8NHC4)
T1 sequence (whole entry): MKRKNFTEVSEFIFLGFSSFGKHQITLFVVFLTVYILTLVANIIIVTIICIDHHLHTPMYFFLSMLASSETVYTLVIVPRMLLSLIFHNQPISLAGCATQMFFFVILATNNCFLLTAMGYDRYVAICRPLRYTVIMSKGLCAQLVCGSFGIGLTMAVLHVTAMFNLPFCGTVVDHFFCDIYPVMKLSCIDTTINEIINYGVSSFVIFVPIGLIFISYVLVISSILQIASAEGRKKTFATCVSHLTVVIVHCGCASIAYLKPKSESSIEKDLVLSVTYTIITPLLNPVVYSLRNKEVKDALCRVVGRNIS
Method in brief: (§1)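 Each receptor–molecule pair is labelled responsive or non-responsive (inactive) according to whether the original authors judged the measured signal statistically different from baseline. The data were taken from the main text and supplementary material of published papers and checked for typos and inconsistencies. Assay methods differed by source, with transient luciferase assays in mammalian cell lines being common.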

OR10G2 (Homo sapiens) = OR10G2 (Homo sapiens) (UniProt Q8NGC3)
OR10G2 (Homo sapiens), sequence (Q8NGC3 whole entry): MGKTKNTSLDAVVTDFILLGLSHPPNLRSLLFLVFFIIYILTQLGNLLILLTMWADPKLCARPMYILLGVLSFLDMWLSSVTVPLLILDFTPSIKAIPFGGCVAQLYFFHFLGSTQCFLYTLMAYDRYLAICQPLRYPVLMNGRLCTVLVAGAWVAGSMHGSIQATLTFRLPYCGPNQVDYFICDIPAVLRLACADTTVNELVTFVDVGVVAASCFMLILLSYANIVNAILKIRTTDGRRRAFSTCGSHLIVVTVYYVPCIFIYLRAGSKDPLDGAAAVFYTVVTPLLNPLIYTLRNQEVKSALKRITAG
Method in brief: as §1

OR10G3 (Homo sapiens) = OR10G3 (Homo sapiens) (UniProt Q8NGC4)
OR10G3 (Homo sapiens), sequence (Q8NGC4 whole entry): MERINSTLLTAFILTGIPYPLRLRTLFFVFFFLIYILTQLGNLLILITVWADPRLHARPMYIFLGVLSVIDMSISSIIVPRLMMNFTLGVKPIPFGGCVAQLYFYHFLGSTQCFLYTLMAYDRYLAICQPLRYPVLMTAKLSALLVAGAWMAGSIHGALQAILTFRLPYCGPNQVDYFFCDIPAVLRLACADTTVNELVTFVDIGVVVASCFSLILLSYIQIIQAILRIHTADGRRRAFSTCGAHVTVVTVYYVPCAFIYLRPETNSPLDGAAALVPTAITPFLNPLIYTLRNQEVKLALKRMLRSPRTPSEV
Method in brief: as §1

OR10G4 (Homo sapiens) = OR10G4 (Homo sapiens) (UniProt Q8NGN3)
OR10G4 (Homo sapiens), sequence (Q8NGN3 whole entry): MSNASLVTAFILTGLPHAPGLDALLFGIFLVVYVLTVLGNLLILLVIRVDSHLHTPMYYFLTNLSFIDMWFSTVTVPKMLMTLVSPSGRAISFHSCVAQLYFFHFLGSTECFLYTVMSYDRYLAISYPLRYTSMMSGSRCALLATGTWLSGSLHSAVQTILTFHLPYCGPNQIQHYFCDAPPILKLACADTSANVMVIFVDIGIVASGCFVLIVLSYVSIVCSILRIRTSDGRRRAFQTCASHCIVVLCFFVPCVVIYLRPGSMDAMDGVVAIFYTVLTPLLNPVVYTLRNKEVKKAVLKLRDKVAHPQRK
Method in brief: as §1

OR10G6 (Homo sapiens) = OR10G6 (Homo sapiens) (UniProt Q8NH81)
OR10G6 (Homo sapiens), sequence (Q8NH81 whole entry): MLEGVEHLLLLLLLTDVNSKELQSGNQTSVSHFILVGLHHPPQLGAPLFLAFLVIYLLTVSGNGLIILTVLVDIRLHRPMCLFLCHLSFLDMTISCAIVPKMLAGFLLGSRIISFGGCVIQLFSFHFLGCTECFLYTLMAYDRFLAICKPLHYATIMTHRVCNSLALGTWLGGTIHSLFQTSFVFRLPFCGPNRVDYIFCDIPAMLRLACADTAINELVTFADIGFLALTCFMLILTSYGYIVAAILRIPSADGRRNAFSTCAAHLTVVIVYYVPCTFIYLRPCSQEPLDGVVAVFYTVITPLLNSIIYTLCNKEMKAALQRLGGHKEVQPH
Method in brief: as §1

OR10G7 (Homo sapiens) = OR10G7 (Homo sapiens) (UniProt Q8NGN6)
OR10G7 (Homo sapiens), sequence (Q8NGN6 whole entry): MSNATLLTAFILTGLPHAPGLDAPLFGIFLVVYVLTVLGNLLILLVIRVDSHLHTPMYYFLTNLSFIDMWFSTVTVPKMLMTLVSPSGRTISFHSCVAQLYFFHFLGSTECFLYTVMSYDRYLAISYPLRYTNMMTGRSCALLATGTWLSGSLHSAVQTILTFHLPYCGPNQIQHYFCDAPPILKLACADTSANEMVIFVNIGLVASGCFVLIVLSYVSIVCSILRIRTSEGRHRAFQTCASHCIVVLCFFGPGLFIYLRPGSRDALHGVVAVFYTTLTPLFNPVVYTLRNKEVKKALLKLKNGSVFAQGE
Method in brief: as §1

OR10G8 (Homo sapiens) = OR10G8 (Homo sapiens) (UniProt Q8NGN5)
OR10G8 (Homo sapiens), sequence (Q8NGN5 whole entry): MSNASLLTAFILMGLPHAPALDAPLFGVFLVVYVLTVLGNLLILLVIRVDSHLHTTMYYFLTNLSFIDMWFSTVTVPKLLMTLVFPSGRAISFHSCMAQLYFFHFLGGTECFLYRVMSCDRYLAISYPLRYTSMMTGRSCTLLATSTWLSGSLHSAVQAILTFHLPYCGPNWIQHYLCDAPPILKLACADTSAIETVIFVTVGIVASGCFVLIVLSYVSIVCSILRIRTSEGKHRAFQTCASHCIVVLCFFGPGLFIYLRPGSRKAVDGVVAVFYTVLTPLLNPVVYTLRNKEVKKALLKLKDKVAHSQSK
Method in brief: as §1

OR10G9 (Homo sapiens) = OR10G9 (Homo sapiens) (UniProt Q8NGN4)
OR10G9 (Homo sapiens), sequence (Q8NGN4 whole entry): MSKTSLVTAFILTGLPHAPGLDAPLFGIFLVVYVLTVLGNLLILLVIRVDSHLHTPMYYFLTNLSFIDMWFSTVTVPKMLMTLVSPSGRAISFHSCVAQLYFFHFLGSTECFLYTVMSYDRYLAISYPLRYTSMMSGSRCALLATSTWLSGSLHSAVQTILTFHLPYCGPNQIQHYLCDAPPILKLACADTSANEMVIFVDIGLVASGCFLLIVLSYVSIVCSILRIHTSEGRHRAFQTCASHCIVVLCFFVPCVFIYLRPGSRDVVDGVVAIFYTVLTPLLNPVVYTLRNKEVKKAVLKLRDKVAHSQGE
Method in brief: as §1

OR10H1 (Homo sapiens) = OR10H1 (Homo sapiens) (UniProt Q9Y4A9)
OR10H1 (Homo sapiens), sequence (Q9Y4A9 whole entry): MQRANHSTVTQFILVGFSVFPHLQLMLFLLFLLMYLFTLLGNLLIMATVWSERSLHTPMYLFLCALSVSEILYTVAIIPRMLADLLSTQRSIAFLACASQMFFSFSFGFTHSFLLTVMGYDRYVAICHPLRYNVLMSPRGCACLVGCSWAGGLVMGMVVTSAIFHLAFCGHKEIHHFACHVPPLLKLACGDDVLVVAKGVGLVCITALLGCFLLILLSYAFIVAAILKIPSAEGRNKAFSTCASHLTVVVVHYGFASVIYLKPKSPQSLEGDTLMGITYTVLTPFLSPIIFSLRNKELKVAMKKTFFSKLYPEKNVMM
Method in brief: as §1

OR10H2 (Homo sapiens) = target: T2, OR10H2 (Homo sapiens) (UniProt O60403)
T2 sequence (whole entry): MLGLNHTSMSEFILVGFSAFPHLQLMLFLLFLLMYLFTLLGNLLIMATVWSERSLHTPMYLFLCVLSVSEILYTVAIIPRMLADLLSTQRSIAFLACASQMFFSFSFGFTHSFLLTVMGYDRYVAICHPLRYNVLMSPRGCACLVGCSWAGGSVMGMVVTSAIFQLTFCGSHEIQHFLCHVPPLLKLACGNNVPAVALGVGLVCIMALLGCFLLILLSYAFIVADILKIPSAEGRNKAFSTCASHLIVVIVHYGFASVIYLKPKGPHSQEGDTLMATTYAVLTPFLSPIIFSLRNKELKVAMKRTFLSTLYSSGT
Method in brief: as §1

OR10H3 (Homo sapiens) = OR10H3 (Homo sapiens) (UniProt O60404)
OR10H3 (Homo sapiens), sequence (O60404 whole entry): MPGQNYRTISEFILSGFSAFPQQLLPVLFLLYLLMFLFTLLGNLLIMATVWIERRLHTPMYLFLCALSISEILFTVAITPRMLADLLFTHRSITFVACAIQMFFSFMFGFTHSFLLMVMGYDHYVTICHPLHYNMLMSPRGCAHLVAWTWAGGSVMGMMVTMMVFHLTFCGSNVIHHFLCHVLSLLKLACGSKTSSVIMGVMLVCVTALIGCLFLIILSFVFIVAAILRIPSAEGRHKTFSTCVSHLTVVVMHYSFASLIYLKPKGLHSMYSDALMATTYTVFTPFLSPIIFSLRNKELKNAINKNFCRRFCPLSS
Method in brief: as §1

OR10H4 (Homo sapiens) = OR10H4 (Homo sapiens) (UniProt Q8NGA5)
OR10H4 (Homo sapiens), sequence (Q8NGA5 whole entry): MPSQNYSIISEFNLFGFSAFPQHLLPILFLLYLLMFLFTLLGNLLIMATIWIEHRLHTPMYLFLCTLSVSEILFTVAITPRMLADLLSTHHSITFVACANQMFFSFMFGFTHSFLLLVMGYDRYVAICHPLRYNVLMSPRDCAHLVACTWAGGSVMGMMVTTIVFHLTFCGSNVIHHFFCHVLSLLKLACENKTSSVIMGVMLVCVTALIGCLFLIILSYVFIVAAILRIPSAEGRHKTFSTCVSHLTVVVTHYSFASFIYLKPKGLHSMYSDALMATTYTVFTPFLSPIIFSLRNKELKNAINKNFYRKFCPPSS
Method in brief: as §1

OR10H5 (Homo sapiens) = OR10H5 (Homo sapiens) (UniProt Q8NGA6)
OR10H5 (Homo sapiens), sequence (Q8NGA6 whole entry): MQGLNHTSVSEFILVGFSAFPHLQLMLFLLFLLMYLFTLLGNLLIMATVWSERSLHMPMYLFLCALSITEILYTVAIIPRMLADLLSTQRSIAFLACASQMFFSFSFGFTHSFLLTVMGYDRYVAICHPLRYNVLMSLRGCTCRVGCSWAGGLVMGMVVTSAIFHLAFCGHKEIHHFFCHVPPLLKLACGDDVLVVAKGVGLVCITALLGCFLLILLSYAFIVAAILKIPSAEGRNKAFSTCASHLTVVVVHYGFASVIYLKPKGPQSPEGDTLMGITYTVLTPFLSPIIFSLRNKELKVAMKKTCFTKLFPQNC
Method in brief: as §1

OR10J3 (Homo sapiens) = OR10J3 (Homo sapiens) (UniProt Q5JRS4)
OR10J3 (Homo sapiens), sequence (Q5JRS4 whole entry): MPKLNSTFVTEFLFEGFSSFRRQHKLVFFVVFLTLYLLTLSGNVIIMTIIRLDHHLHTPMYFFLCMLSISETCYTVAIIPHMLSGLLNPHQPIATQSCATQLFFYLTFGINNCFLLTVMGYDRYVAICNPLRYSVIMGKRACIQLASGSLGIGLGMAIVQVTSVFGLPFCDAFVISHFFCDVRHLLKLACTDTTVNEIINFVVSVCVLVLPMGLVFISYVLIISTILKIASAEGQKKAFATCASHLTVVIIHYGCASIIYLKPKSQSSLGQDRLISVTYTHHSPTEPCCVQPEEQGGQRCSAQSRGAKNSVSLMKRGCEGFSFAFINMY
Method in brief: as §1

OR10J4 (Homo sapiens) = OR10J4 (Homo sapiens) (UniProt P0C629)
OR10J4 (Homo sapiens), sequence (P0C629 whole entry F198I): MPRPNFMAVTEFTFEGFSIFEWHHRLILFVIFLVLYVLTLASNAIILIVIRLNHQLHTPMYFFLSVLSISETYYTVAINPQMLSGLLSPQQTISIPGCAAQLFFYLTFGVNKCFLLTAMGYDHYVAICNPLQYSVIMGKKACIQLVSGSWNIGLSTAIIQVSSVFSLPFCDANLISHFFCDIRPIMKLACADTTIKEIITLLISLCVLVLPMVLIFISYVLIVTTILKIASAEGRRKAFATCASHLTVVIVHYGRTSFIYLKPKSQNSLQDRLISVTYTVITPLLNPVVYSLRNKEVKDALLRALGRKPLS
Method in brief: as §1

OR10K1 (Homo sapiens) = OR10K1 (Homo sapiens) (UniProt Q8NGX5)
OR10K1 (Homo sapiens), sequence (Q8NGX5 whole entry): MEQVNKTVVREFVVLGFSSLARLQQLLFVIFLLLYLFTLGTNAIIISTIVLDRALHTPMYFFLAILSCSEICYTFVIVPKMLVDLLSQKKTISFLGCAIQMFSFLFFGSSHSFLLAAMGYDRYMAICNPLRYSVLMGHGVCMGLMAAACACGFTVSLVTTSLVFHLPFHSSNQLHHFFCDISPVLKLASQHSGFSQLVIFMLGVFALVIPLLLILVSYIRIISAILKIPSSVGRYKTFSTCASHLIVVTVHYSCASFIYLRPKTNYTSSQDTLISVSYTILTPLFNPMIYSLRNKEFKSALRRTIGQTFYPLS
Method in brief: as §1

OR10K2 (Homo sapiens) = OR10K2 (Homo sapiens) (UniProt Q6IF99)
Method in brief: as §1

OR10P1 (Homo sapiens) = OR10P1 (Homo sapiens) (UniProt Q8NGE3)
OR10P1 (Homo sapiens), sequence (Q8NGE3 whole entry): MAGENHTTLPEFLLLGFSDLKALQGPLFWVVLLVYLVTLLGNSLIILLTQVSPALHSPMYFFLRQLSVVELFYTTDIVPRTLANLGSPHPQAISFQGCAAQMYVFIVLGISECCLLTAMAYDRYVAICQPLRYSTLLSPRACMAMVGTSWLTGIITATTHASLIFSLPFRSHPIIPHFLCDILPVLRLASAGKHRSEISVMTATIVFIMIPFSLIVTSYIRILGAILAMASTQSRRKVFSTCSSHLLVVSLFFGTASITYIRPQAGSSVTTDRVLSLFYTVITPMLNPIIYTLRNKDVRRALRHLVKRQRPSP
Method in brief: as §1

OR10D3 (Homo sapiens) = OR10D3 (Homo sapiens) (UniProt Q8NH80)
Method in brief: as §1

OR10J1 (Homo sapiens) = OR10J1 (Homo sapiens) (UniProt P30954)
Method in brief: as §1

Measured: odorant receptor agonist call

C=CCc1ccccc1
inactive: OR10J5 (Homo sapiens)

Cc1c([N+](=O)[O-])c(C)c([N+](=O)[O-])c(C(C)(C)C)c1[N+](=O)[O-]
inactive: OR10G2 (Homo sapiens) | OR10G3 (Homo sapiens) | OR10G4 (Homo sapiens) | OR10G6 (Homo sapiens) | OR10G7 (Homo sapiens) | OR10G8 (Homo sapiens) | OR10G9 (Homo sapiens) | OR10H1 (Homo sapiens) | OR10H2 (Homo sapiens) | OR10H3 (Homo sapiens) | OR10H4 (Homo sapiens) | OR10H5 (Homo sapiens) | OR10J3 (Homo sapiens) | OR10J4 (Homo sapiens) | OR10J5 (Homo sapiens) | OR10K1 (Homo sapiens) | OR10K2 (Homo sapiens) | OR10P1 (Homo sapiens)

O=c1cc(O)c2ccccc2o1
inactive: OR10J5 (Homo sapiens)

CCC1CCC(=O)O1 (stereo not given)
inactive: OR10J5 (Homo sapiens)

C=CCOC(=O)Cc1ccccc1
inactive: OR10D3 (Homo sapiens) | OR10G2 (Homo sapiens) | OR10G3 (Homo sapiens) | OR10G4 (Homo sapiens) | OR10G6 (Homo sapiens) | OR10G7 (Homo sapiens) | OR10G8 (Homo sapiens) | OR10G9 (Homo sapiens) | OR10H1 (Homo sapiens) | OR10H2 (Homo sapiens) | OR10H3 (Homo sapiens) | OR10H4 (Homo sapiens) | OR10H5 (Homo sapiens) | OR10J1 (Homo sapiens) | OR10J3 (Homo sapiens) | OR10J5 (Homo sapiens) | OR10K1 (Homo sapiens) | OR10P1 (Homo sapiens)

O=CC=Cc1ccccc1
active: OR10H2 (Homo sapiens)
